Measured values: the EternaBench riboswitch data

Tested on: MS2 coat protein
Experiment: apparent Kd, MS2 coat protein; higher = weaker binding; RNA-MaP array; FMN 200 µM where present
How it was run: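 Green signal from SNAP-549-labelled MS2 coat protein was normalised to red-channel RNA signal and to the median Fmax of control clusters. The protein was titrated from 0.7 or 1.5 nM, doubling to 3 µM, without and then with constant ligand, over designs transcribed by stalled E. coli RNA polymerase on Illumina sequencing-chip clusters, in 100 mM Tris-HCl pH 7.5, 80 mM KCl, 4 mM MgCl2, BSA, DTT, yeast tRNA and Tween-20. The apparent Kd is the median of filtered per-cluster binding-curve fits.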

[1] = designed as: OFF switch for flavin mononucleotide, no ligand
[2] = ligand present: flavin mononucleotide, designed as: OFF switch for flavin mononucleotide
[3] = designed as: ON switch for flavin mononucleotide, no ligand
[4] = ligand present: flavin mononucleotide, designed as: ON switch for flavin mononucleotide

| Sequence | apparent Kd [1] | apparent Kd [2] | apparent Kd [3] | apparent Kd [4] |
| --- | --- | --- | --- | --- |
| AGGAGGUUAGGAUAUGCUGCUCGUCACUUGCGUGAUGAGUAGCAGAAGGGACAUGAGGAUCACCCAUGUAAAAA | 48.5 nM | 28.1 nM |  |  |
| CCGAUACGAGGAUAUACAUGAGGAUCACCCAUGUAGUGGACCGAGCGUCGGUGUCUCAGUAGAAGGCGUUAAGA | 16.2 nM | 17.3 nM |  |  |
| GUACAGCGACAUGAGGAUCACCCAUGUAGCCGCCGAUCGUCGCAGGAUAUGGCAAAGGUUAACAGUCAGAAGGGUGAUGUUCGA |  |  | 73.6 nM | 41.3 nM |
| GGAUCGAAUGUGAGGAUAUGCUGGUCCUUGGAUCAGCAGAAGGCACAUGAGGAUCACCCAUGUGUUCCCGGUCC | 79.5 nM | 716 nM |  |  |
| CGGAUGUGAGGAUAUACAUGAGGAUCACCCAUGUGUGCCAGCUAGAUGACUGGCACUUGUAGAAGGCACGUCUG | 11.3 nM | 21.7 nM |  |  |
| GGACAUCCCACAGGAUAUGCUGGACUUUGUCCAGCAGAAGGGUGAAAACAUGAGGAUCACCCAUGUAGGAUGUCCAUAUUUAAU |  |  | 112 nM | 643 nM |
| CUAUGAGCGAUAGGAUAUACUGAGAUUGAGUGGGUAGAAGGAUCGAUAGUGUAGAAGACAUGAGGAUCACCCAUGUUAUGGGUU |  |  | 726 nM | 501 nM |
| AUUGAGCUAGGAUAUACAUGAGGAUCACCCAUGUAGCAAAAUAGCUAUACAUGAUCGGGUAGAAGGAGCGCGAG | 13.6 nM | 20.5 nM |  |  |
| CCUCCACAUGAGGAUCACCCAUGUCAGGAUAUCGUGUGCGCGUUUUCGGUCUUUCGCGCGAGAAGGGACGUCUG | 26.9 nM | 30.1 nM |  |  |
| GAGUGGAAGGCCGCUACAUGAGGAUCACCCAUGUGCUAAGCACAGGAUAUCGCGCUAGCCCGGCGCGAGAAGGGUGACGGCCUG |  |  | 674 nM | 339 nM |
| UACAGCGUAGAUAAUAAUGAUUACAUGAGGAUCACCCAUGUAUAGGAUAUGCAGUGGAAUACACUGCAGAAGGAUACAUCGCUG | 17 nM | 37 nM |  |  |
| AGGAGUAAAGGGAAUAACAUGAGGAUCACCCAUGUAUGGGAGAGAAGGCAGAUCGGAGGACGAUCUGAGGAUAUUUAAACUCUA |  |  | 72.5 nM | 16.8 nM |
| GCUGACGAUGUAGGAUAUCUCGACGAUAAGUCGAGAGAAGGACAUGAGGAUCACCCAUGUCUCCAAACGUCAGCGAGGAAACUC | 16.1 nM | 16.4 nM |  |  |
| GCCAACGCAUGAGGAUAUGCUCCCGUUUCGGGAGCAGAAGGCAUGUCAUAAGACAUGAGGAUCACCCAUGUAGUUAACAUGGCA |  |  | 572 nM | 31.2 nM |
| CUUUUGUGAGGAUAUCAGUAGUAAAAAAAUAUAAUUACUACUGAGAAGGCACAUGAGGAUCACCCAUGUUCCUC | 36.8 nM | 267 nM |  |  |
| AACCGCGACCGGCCUGGCACGUCGAGAAGGGUACGUGACCUGCUUUACAUGAGGAUCACCCAUGUACAGGAUAUCGAAUAGCCG | 5.97 nM | 8.4 nM |  |  |
| GUAGAGGAUUGAGGAUAUGCAGAGAGAUCAUGCGCGUCGCGCACAUGAGGAUCACCCAUGUAAGAGCAGAAGGUAACUAUGAAC | 66.8 nM | 43.4 nM |  |  |
| UUUAUAAAUUAGAAGGCAUGAUGAAUUACAAUAGACAUGAGGAUCACCCAUGUGUAUUCAUGUCAUGAGGAUAUAGUCAUAUAU |  |  | 8.91 nM | 6.45 nM |
| CGCUAGGAUGGGUCUAAUGGACCUCAGGAUAUGCUUGUACAUGAGGAUCACCCAUGUAACAUUGUGCAGAAGGGAGGAUCCACG |  |  | 8.82 nM | 4.57 nM |
| CCGGAAACGGGUAGCUGACAUGAGGAUCACCCAUGUGUAUCACAGGAUAUGGAUCCUAAUUGGAUCCAGAAGGGUGUCAGCUAC |  |  | 1130 nM | 105 nM |
